Consider 97 compounds from PubChem BioAssay AID504382 (The Scripps Research Institute Molecular Screening Center, 2011).

About 460 (18%) of roughly 2,500 compounds were called active. These entries were drawn from the full list. Values without a mark were called inactive.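 How the source made its calls: active means mean activation above a cutoff of low control average plus 3 SD from the earlier screen (cut at about 12% in these data); inactive means the rest.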

This experiment can be described thus: IANBD-channel fluorescence artefacts in buffer – biochemical, artefact control for cardiac RTF calcium sensitizer project, confirmation (AID 504382). The settings on record: IANBD fluorescence interference counterscreen, EC20 Ca2+, at 7.2 µM, stronger effect = higher value, scaled: EC20 calcium 0, EC100 calcium 100. In outline:
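Technique: fluorescence, 480/540 nm / Medium: MOPS-based buffer with KCl, MgCl2, EGTA, NTA, DTT, pH 7.2 / Probe or stimulus: calcium at EC20 level, 0.472 mM final / Repeats: triplicate wells per compound / Times: 15 min compound exposure at 25 °C / Measure: compound fluorescence interference relative to control well signal range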
(In general: The purpose of a counterscreen is to sort out artefacts and off-target activity.)
As for `COc1ccc(N=C(N)N=C(N)N)c(OC)c1`, the fluorescence artifact activation was 0%.
Regarding `N#Cc1c(N)oc(-c2ccccc2)c1-c1ccccc1`, the fluorescence artifact activation was 4.93%.
The value for `Nc1nc(SCC(=O)Nc2ccc(Cl)cc2)[nH]c(=O)c1-c1ccccc1` was 0.2%.
Consider `CCc1ccc(C(=O)NNc2cc(Cl)ccc2Cl)cc1`, for which the fluorescence artifact activation was 0.03%.
Consider `O=C(c1c[nH]c(C(=O)C(Cl)(Cl)Cl)c1)c1c(F)cccc1F`, for which the fluorescence artifact activation was 1460% (active).
As for `Cc1cc(C)c(OCCOCCN2CCNCC2)c(C)c1`, the fluorescence artifact activation is 0.06%.
As for `COc1ccc(C2CC(c3ccncc3)=NN2c2ccc(S(N)(=O)=O)cc2)cc1` (configuration not stated), the fluorescence artifact activation was 1.86%.
For `Fc1ccc(CN2CCCN(C(=S)Nc3ccc(F)cc3)CC2)cc1` the value was 17.4% (active); for `Cc1nc(NC(=O)C(Cl)Cl)sc1C(=O)N(C)C`, 0.56%.
The value for `CC(=O)c1cc2c(cc1N/C(=N/S(=O)(=O)c1ccc(Br)cc1)c1ccccc1)OCO2` was 0.13%.
With `COC(=O)c1cc2c(C)c(C)c3ccccn3c-2c1C(=O)OC`, the fluorescence artifact activation was 0.46%.
For `CN(CC(=O)NCc1ccco1)S(=O)(=O)c1cccc2cccnc12`, the fluorescence artifact activation was 6.75%.
As to `C=CCN1C(=O)C(Cc2cccc(Cl)c2)S/C1=N/N=C/c1ccco1` (configuration not stated), the fluorescence artifact activation was 0.07%.
For `CCOC(=O)c1cnc2ccccc2c1Nc1ccc(C(=O)O)cc1` the value was 50% (active); for `CC(Sc1nc2ncc(Cl)cc2[nH]1)C(=O)Nc1ccc(C(N)=O)cc1` (configuration not stated), -0.03%; for `C=C(C)c1sc(-c2ccc(Cl)cc2)nc1C`, 0.11%.
On to `N#CC(C(=O)NCc1ccccc1)c1nc2ccccc2nc1N1CCCC1` (configuration not stated), for which the fluorescence artifact activation was -0.08%.
For the compound `CN1/C(=C\C=C2/SC(=S)NC2=O)C(C)(C)c2ccccc21`, the fluorescence artifact activation is 0.11%.
Regarding `COc1ccc(N=Cc2sc(O)c3ccccc23)cc1`, the fluorescence artifact activation is 27.5% (active).
On to `CN1CCN(CCOc2ccc(Cc3ccccc3)cc2)CC1`, for which the fluorescence artifact activation was 0.23%.
Turning to `COc1ccc(NC(=O)C2CC2)cc1OC1CCCC1`, the fluorescence artifact activation was 0.04%.
For `Cc1ccc(C(=O)NCC(=O)OCC(=O)c2ccc(Cl)s2)cc1` the value was 77.8% (active); for `CC(=O)Nc1cccc(C(=O)/C=C/c2ccc(N(C)C)cc2)c1`, 6.61%; for `CCOC(=O)c1c(/N=C/c2cccc([N+](=O)[O-])c2O)sc(C)c1C`, 2.1%.
As to `CC(C)(C)OC(=O)N1CC=C2C(C#N)=C(N)C(C#N)(C#N)C(c3cccs3)C2C1` (configuration not stated), the fluorescence artifact activation was -0.03%.
For `CCc1ccc(NC(=O)C2CCN(S(=O)(=O)c3ccc4[nH]c(=O)ccc4c3)CC2)cc1` the value was 0.08%; for `Cc1ccc2nc(/C(C#N)=C\c3ccc(N4CCOCC4)o3)[nH]c2c1`, 16.5% (active).
With `O=C(CCCN1C(=O)c2ccccc2C1=O)Nc1ccc(S(=O)(=O)N2CCCCC2)cc1`, the fluorescence artifact activation was 0.02%.
Consider `COc1[nH]c(/N=C/c2ccccc2)c(C#N)c1C#N`, for which the fluorescence artifact activation was 0.1%.
The value for `CN(C)C(CNC(=O)CSc1nc2ccccc2c(=O)n1Cc1ccco1)c1ccccc1` (configuration not stated) was -0.06%.
Take `Cc1cc(/C=C2\SC(=S)N(Cc3ccco3)C2=O)c(C)n1-c1cccnc1`: the fluorescence artifact activation was 10.8%.
For the compound `COc1ccc2nc3ccccc3nc2c1NC(=O)c1ccc(Cl)cc1Cl`, the fluorescence artifact activation is 0.06%.
With `CCN1/C(=C\C=C(C(C)=O)C(C)=O)Sc2ccccc21`, the fluorescence artifact activation was 0.42%.
For `COc1ccc2c(CC(=O)N[C@@H](Cc3c[nH]c4ccccc34)C(=O)O)cc(=O)oc2c1`, the fluorescence artifact activation is 4.51%.
For `CCOC(=O)c1ccc(-c2c(-c3ccc4c(c3)OCO4)noc2C)cc1F` the value was 0.96%.
The value for `CCN1C(=O)[C@@H]2Cc3c([nH]c4ccccc34)C(c3ccc(OC)cc3)N2C1=S` (some centres not stated) was -0.08%; that for `N#C/C(=C\c1ccc(N2CCOCC2)o1)c1nc2ccccc2[nH]1` was 14.2% (active); that for `CC(=O)N1CCCc2cc(S(=O)(=O)N3CCCC(C(=O)Nc4cccc(C)c4)C3)ccc21` (configuration not stated) was 0.1%.
As to `CC(=O)c1cccc(-n2c(CCC(=O)O)ccc2-c2ccccc2)c1`, the fluorescence artifact activation was 0.06%.
The value for `CN1CCS/C1=C/C=C1\SC(=S)N(CC(=O)O)C1=O` was 18.9% (active).
For `CCOC(=O)Cc1csc(N(C)C)n1` the value was 0.08%; for `COc1ccc(CN(Cc2cccn2C)S(=O)(=O)c2ccccc2)cc1`, 0.19%.
Turning to `Cc1ccc(NC(=O)CSc2nnc(-c3cccnc3)s2)cc1`, the fluorescence artifact activation was 258% (active).
For `C[C@@H]1C=C(C(=O)N2CCOCC2)O[C@H](OCc2ccc(CO)cc2)C1`, the fluorescence artifact activation was 0.97%.
`C[C@H](CO)N1C[C@H](C)[C@@H](CN(C)S(=O)(=O)c2cccs2)Oc2c(NC(=O)Nc3ccc4c(c3)OCO4)cccc2C1=O`: the fluorescence artifact activation was 2.08%.
`CC1(C)CC2CC(C)(CN2C(=S)Nc2ccccc2F)C1` (configuration not stated): the fluorescence artifact activation is 0.69%.
Turning to `COC(=O)C(=N/Nc1ccccc1C(=O)OC)/C(C)=N/O`, the fluorescence artifact activation is 6.02%.
With `O=C(C1=NN(c2ccccc2)C2C(=O)N(c3cccc(Cl)c3)C(=O)C12)c1ccccc1` (configuration not stated), the fluorescence artifact activation was 9.7%.
Consider `Clc1ccc(-n2cc(-c3ccc(Br)cc3)[n+]3c2CCCCC3)cc1`, for which the fluorescence artifact activation is -0.05%.
`Cc1ccc(CNC(=O)c2cc(-c3ccccc3)nn2Cc2cc(C)no2)cc1`: the fluorescence artifact activation was 0.08%.
`N#Cc1cc(C(=O)c2cc(F)ccc2O)cn(-c2nccs2)c1=O`: the fluorescence artifact activation was 0.01%.
For `CC(C)CC1C(C#N)=C(N)SC(N)=C1C#N` the value was 0.12%; for `CN(C)c1ccc(/C=C/c2nc3ccccc3c(=O)n2CCO)cc1`, 127% (active); for `CC(=O)N1CCN(S(=O)(=O)c2cccc(C(=O)NNC(=O)c3ccc(Br)cc3)c2)CC1`, 0.4%.
In the case of `CCc1ccc(/C=N/n2c(C)cc(C)c(C#N)c2=O)cc1`, the fluorescence artifact activation is 0.12%.
The value for `COC(=O)c1[nH]c2ccc(C)cc2c1NC(=O)C(C)N1CCN(C2CCCCC2)CC1` (configuration not stated) was 0.08%; that for `O/C=c1\ccc2cccc3nc(C(F)(F)F)nc1c23` was 1630% (active); that for `CCn1cc(/C=C/C(=O)Nc2c(C)nn(Cc3ccccc3C)c2C)cn1` was 0.05%.
Take `CCOC(=O)c1cnc(SC)nc1Oc1cccc(NS(=O)(=O)c2ccc(Cl)cc2)c1`: the fluorescence artifact activation was 0.07%.
As to `O=C(Oc1ccc2ccc(=O)oc2c1)c1cccs1`, the fluorescence artifact activation is 0.02%.
Regarding `Cc1ccc(CNC(=O)CC(C)S(=O)(=O)c2ccc3c(c2)NC(=O)CS3)o1` (configuration not stated), the fluorescence artifact activation was 45.8% (active).
For `Cc1ccccc1-c1noc(-c2cccs2)n1`, the fluorescence artifact activation was 5.07%.
For `CCc1cccc2cc3c(N)c(C(=O)Nc4ccc(S(=O)(=O)N5CCCC5)cc4)sc3nc12` the value was 6.55%; for `COc1ccc(-n2c(O)c(/C=N/NS(=O)(=O)c3ccc(C)c([N+](=O)[O-])c3)c3ccccc3c2=O)cc1OC`, -0.02%.
The value for `c1ccc(CCCN2CCN(c3ccccc3)CC2)cc1` was 0%.
For the compound `Cc1cccn2c(=O)c(/C=C3\SC(=S)N(CC(C)C)C3=O)c(NCCCOC(C)C)nc12`, the fluorescence artifact activation is 17.1% (active).
The value for `CCOC(=O)c1ccccc1-n1nnnc1C` was 0.06%.
With `N#C/C(=C/c1ccc(N2CCCCCC2)o1)c1ccc(Cl)cc1`, the fluorescence artifact activation was 12.3% (active).
For `Cc1cn2c(N)c(C=C3C=C(Cl)C(=O)C(Cl)=C3)c(=O)nc2s1` the value was 4.46%; for `Cc1[nH]c(=S)c(C#N)c(C)c1CCC#N`, 10.6%.
Take `CCN(CC)c1ccc2cc(NC(=O)CCC(=O)O)c(=O)oc2c1`: the fluorescence artifact activation is 0.3%.
For `S=C1NC2=C(CCCC2=C2SCCCS2)C(c2ccccc2)N1` (configuration not stated) the value was 0.29%; for `CC1CCCCC1NS(=O)(=O)CCNC(=O)c1ccccc1` (configuration not stated), -0.01%; for `Cc1ccc(Cn2c(O)c(N=NC(=S)Nc3ccccc3F)c3cc(S(=O)(=O)N4CCOCC4)ccc32)cc1`, 5.72%.
Turning to `CC(C(=O)NNS(=O)(=O)c1cccc(C(F)(F)F)c1)n1nnc(N2CCOCC2)n1` (configuration not stated), the fluorescence artifact activation is 0.4%.
On to `CCCCOC(=O)Nc1nnc(C(C)C)s1`, for which the fluorescence artifact activation is 148% (active).
As for `O=C(Nc1ccc(F)cc1)OCCN1CCN(Cc2ccccc2)CCC1=O`, the fluorescence artifact activation was -0.08%.
Regarding `COc1ccc2c(n1)Sc1nc3ccccc3nc1N2`, the fluorescence artifact activation is 0.01%.
For the compound `COc1cccc(CNC(=O)CCC(=O)N2CC(C)Oc3ccccc32)c1OC` (configuration not stated), the fluorescence artifact activation was 0.11%.
For the compound `CCSC1=N/C(=C\C=C2/Oc3ccccc3N2CC)C(=O)S1`, the fluorescence artifact activation is 9.59%.
For `O=C(Cn1cc(/C=N/NC(=O)c2cccc3ccccc23)c2ccccc21)Nc1ccc(F)cc1`, the fluorescence artifact activation is 19.7% (active).
For `CC(=O)N(C)c1ccc(C(O)(C(F)(F)F)C(F)(F)F)cc1` the value was 7.43%; for `COc1ccc(NC(=O)CCN2CC(C)OC(C)C2)c(OC)c1` (configuration not stated), 0.05%.
For `CCN(CC)c1ccc2c(Cl)c(Br)c(=O)oc2c1`, the fluorescence artifact activation is 0.1%.
Consider `CCc1ccc2c(c1)C(NC(C)=O)C(=O)N2CC` (configuration not stated), for which the fluorescence artifact activation was -0.03%.
In the case of `CC(C)C(=O)COc1c2occc2cc2ccc(=O)oc12`, the fluorescence artifact activation is 0.07%.
`CCN1CC=C2C(C1)C(c1ccc(Cl)s1)C(C#N)=C(N)C2(C#N)C#N` (configuration not stated): the fluorescence artifact activation was 2.16%.
Consider `COCCN(CCOC)Cc1c(O)ccc2c1O/C(=C\c1ccco1)C2=O`, for which the fluorescence artifact activation was 0.11%.
On to `CCn1c(C)c(CCC(=O)O)c(=O)n2nc(-c3ccccc3OC)cc12`, for which the fluorescence artifact activation was 0.2%.
Turning to `COc1ccc(/C=[N+](\[O-])C2N(c3ccccc3)C(=S)SC2(C)C)cc1OC` (configuration not stated), the fluorescence artifact activation is 0.2%.
For `CCOC(=O)CN1C(=O)N[C@@H](c2cccc(C(F)(F)F)c2)C(C(=O)OC)=C1C` the value was 0.03%; for `COc1ccc(N2CCN(C(=O)Cn3nnc(-c4ccccc4N)n3)CC2)cc1`, 20.6% (active).
As to `CCOc1ccc(-c2ncncc2-c2ccccc2OC)c(O)c1`, the fluorescence artifact activation is 0.08%.
Regarding `Cc1cccc(C)c1-n1c(C)nn(-c2ncc(C(F)(F)F)cc2Cl)c1=O`, the fluorescence artifact activation is 0.09%.
The value for `O=C1S/C(=C\c2ccc(N3CCOCC3)o2)C(=O)N1c1ccccc1` was 22.4% (active); that for `CCCCc1ccc(NC(=O)N2CCNC(=O)C2CC(=O)Nc2ccsc2C(=O)OC)cc1` (configuration not stated) was -0.11%.
The value for `COC(=O)C1C2CC3c4[nH]c5cc(OC)ccc5c4CCN3CC2CC(OC(=O)CC(C)=O)C1OC` (configuration not stated) was 0.13%.
